procasp3 activ: activates human procaspase-3. P42574. recombinant procaspase-3 D3A, Ac-DEVD-pNA absorbance 405 nm. activation, % at 8.5 µM. hit rate 0.11% among 330,000. AID 463141;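 active means activation above the mean of all tested compounds plus 3 SD, cut at about 21% in these data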
Target sequence (P42574 whole entry D9A/D28A/D175A): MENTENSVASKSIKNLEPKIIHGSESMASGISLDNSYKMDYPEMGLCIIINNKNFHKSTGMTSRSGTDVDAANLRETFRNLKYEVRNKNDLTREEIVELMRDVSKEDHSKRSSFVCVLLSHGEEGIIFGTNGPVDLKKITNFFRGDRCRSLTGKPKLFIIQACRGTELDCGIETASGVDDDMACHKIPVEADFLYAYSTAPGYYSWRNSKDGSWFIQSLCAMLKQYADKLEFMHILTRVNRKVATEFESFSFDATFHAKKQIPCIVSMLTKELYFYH
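Assay system – Procaspase-3 D3A mutant · Benchmarks – DMSO low control, extra-enzyme high control · Technique – 405 nm absorbance of p-nitroaniline, reads at 0 and 120 min · Doses – 8.5 µM nominal · Measure – % activation between DMSO and enzyme-spiked controls · Also added – Ac-DEVD-pNA chromogenic peptide substrate · Schedule – 1 h compound preincubation, 2 h substrate hydrolysis at 25 °C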
MPTP inh: inhibitors of mitochondrial permeability transition pore. isolated mouse mitochondria, Ca2+ swelling absorbance, 30 min. inhibition, % at 10 µM. hit rate 1.4% among 360,000;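 active means inhibition of 50% or more, scaled per plate between neutral and stimulator controls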
procasp7 counter: counter-screen for procaspase-3 activators: activators of human procaspase-7; activation, % at 8.5 µM; hit rate 0.093% among 330,000; recombinant procaspase-7, Ac-DEVD-pNA absorbance 405 nm; D23A/D198A/D206A triple mutant, cannot self-cleave; scale: DMSO 0, 5 µM enzyme 100; P55210; AID 463210;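 active means percent activation above the screen-wide mean plus 3 SD, cut at about 25% in these data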
Target sequence (P55210 whole entry D23A/D198A/D206A): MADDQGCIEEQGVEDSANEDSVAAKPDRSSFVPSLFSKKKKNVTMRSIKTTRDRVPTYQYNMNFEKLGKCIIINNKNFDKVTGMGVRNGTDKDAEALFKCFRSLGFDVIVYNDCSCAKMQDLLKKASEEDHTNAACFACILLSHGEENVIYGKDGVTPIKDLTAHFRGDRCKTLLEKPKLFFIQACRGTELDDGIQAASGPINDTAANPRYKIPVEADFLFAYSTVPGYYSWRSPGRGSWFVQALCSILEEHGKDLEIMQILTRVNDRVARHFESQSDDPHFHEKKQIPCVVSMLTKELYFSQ
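Material: Procaspase-7 triple mutant (PC-7 D3A) | Quantity: 2 µM procaspase-7 mutant as dispensed | Reagent: DEVD-pNA substrate | Times: 1 h preincubation, 2 h reaction | Technique: 405 nm absorbance of p-nitroaniline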
NR3A LBD binder: modulators (binders) of human NR3A ligand-binding domain; NR3A LBD differential scanning fluorimetry, Tm shift; 0% = protein alone, 100% = glycine-bound protein; Tm shift relative to glycine control, % at 25 µM; hit rate 2.5% among 340,000;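 active means melting temperature shift of at least 10% of the positive control shift, at one fixed dose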
aDG glyco act: alpha-DG glycosylation activation. Pro5-aDG cells, alpha-DG glycosylation AlphaScreen (IIH6); 0% Pro5, 100% B10-LARGE cell signal. activation, % at 10 µM. hit rate 0.22% among 360,000;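 active means activation of at least 8% versus controls, or a plate z-score of at least 8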;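 further: Pro5 are CHO cells carrying HIG-tagged alpha-DG that lacks glycosylation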
MPTP counter: Rhodamine 123 counter-screen of mitochondrial pore hits | shares compounds with MPTP inh | isolated mitochondria, membrane potential, Rhodamine 123 fluorescence | inhibition, % at 10 µM | hit rate 78% among 5,000 | AID 624504; in the data active means inhibition above about 22%
aDG glyco conf: alpha-DG glycosylation activation, confirmation | shares compounds with aDG glyco act | Pro5-aDG cells, IIH6 AlphaLISA; scaled to LARGE-overexpressing B10 cells as 100% | activation, % at 10 µM (by protocol) | hit rate 17% among 600 | AID 651671;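 active means activation of at least 7% in one or more replicates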;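 further: cells exposed to compound for two days before detection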
Of the large screens only hits and unclear results are named; the others gave an inactive call (follow-up assays come after a bar, where shown). Most compounds without a hit are left out; they make up all but 3.7% or so of the library.

O=C(c1cccc(S(=O)(=O)N2CCN(c3ccccc3)CC2)c1)N1CCCC(C(F)(F)F)C1 (configuration not stated)	MPTP inh 68 | MPTP counter 71
COc1ccc(-n2c(NC(=O)c3ccco3)c(C#N)c3nc4ccccc4nc32)cc1	none
CN(C)CCCN(C(=O)c1ccc(S(=O)(=O)N(C)C2CCCCC2)cc1)c1nc2ccc(F)cc2s1	none
Cc1ccc(F)cc1CNC(=O)c1cc(COc2ccc3ncccc3c2)on1	MPTP inh 95, aDG glyco act 8.7 | MPTP counter 105 | aDG glyco conf inactive
O=C(c1ccccc1)c1coc2c1C(=O)c1ccccc1C2=O	none
O=C(CSc1nnc(Cn2nnc3ccccc32)o1)N(Cc1ccc(Cl)cc1)c1ccccc1	MPTP inh 96, aDG glyco act 6.4 | MPTP counter 103 | aDG glyco conf inactive
CC(C)Nc1ncnc2c1ncn2[C@H]1CN(Cc2ccccc2)C[C@@H](CO)O1	none (no result: procasp3 activ, procasp7 counter, NR3A LBD binder)
O=C(Nc1cccc(Cl)c1)Nc1sccc1-c1nc2ccccc2s1	MPTP inh 78, NR3A LBD binder 29, aDG glyco act 4.4 | MPTP counter 69 | aDG glyco conf inactive
CC(C)NC(=O)C1(C)CN(S(C)(=O)=O)CC(=O)N1Cc1cccs1 (configuration not stated)	none (no result: procasp3 activ, procasp7 counter, NR3A LBD binder)
N#C/C(=C\c1cccn1S(=O)(=O)c1cccc(C#N)c1)S(=O)(=O)c1ccc(F)cc1	none (no result: procasp3 activ, procasp7 counter, NR3A LBD binder)
CC(C)(CN1CCCN(CC(C)(C)C(=O)O)C1=O)C(=O)O	none (no result: procasp3 activ, procasp7 counter, NR3A LBD binder)
C/C=C/c1ccc(OCC(=O)N(CCOC)c2c(N)n(CCCC)c(=O)[nH]c2=O)c(OC)c1	none
S=C(NCCC1=CCCCC1)Nc1ccc(Cl)cc1	MPTP inh 91, aDG glyco act 5.9 | MPTP counter 90 | aDG glyco conf inactive
CCCn1c(SCC(=O)Nc2nc3c(s2)CCCC3)nc2c1c(=O)n(C)c(=O)n2C	MPTP inh 85 | MPTP counter 33
O=C(CN1CCN(c2cccc(C(F)(F)F)c2)CC1)Nc1cccc(C(F)(F)F)c1	none
COC(=O)C1CCN(C(=O)COC(=O)c2cc(-c3ccccc3)nc3ccc(OC)cc23)CC1	aDG glyco act 6.7 | aDG glyco conf inactive
Cc1cc(NC(=O)Nc2cccc(C(F)(F)F)c2)n(C)n1	MPTP inh 72.5 | MPTP counter 77.0
CCCN(CC(=O)Nc1cc(Cl)cc(Cl)c1)CC(=O)Nc1ccc(F)c(F)c1F	MPTP inh 57, NR3A LBD binder 20, aDG glyco act 5.9 | MPTP counter 59 | aDG glyco conf inactive
CCCCCc1c(-c2ccc(Br)cc2)ncn1CCc1ccccc1OC	none (no result: procasp3 activ, procasp7 counter, NR3A LBD binder)
Brc1ccc2ncnc(NCc3ccccc3)c2c1	MPTP inh 59, aDG glyco act 8.2 | MPTP counter 88 | aDG glyco conf 3.4
COc1ccc(-c2cc(C3CCN(c4ccc(C(C)=O)cc4[N+](=O)[O-])CC3)[nH]n2)cc1	MPTP inh 84, aDG glyco act 10 | MPTP counter 81 | aDG glyco conf inactive
C[C@@H]1CN([C@H](C)CO)C(=O)CCCn2nncc2CO[C@@H]1CN(C)C(=O)CCC(F)(F)F	aDG glyco act 7.3 (no result: procasp3 activ, procasp7 counter, NR3A LBD binder) | aDG glyco conf inactive
CCCCCNc1nc2sc3c(c2c(=O)n1-c1cccc(Cl)c1)CCN(C)C3	none
CN(C)S(=O)(=O)c1cccc(C(=O)Nc2cc3c(cc2C(=O)O)OCCCO3)c1	none
O=C(/C=C/NNC(=O)c1ccccc1)c1ccc(Br)cc1	none
O=C(NCc1cccc(Cl)c1)c1cc(COc2ccc3ncccc3c2)on1	MPTP inh 105, aDG glyco act 10 | MPTP counter 92 | aDG glyco conf inactive
COc1ccc(Nc2cccc(Cl)c2)c(C(=O)O)c1	none
CCn1c2ccccc2c2cc(NC(=O)COC(=O)c3ccccc3O)ccc21	none
CCc1nc2ccc(C(=O)NCCCN3CCN(c4ccc(F)cc4)CC3)cc2nc1CC	none
Cc1ccccc1-c1cc(C(=O)NCc2ccc3c(c2)OCO3)n(CC2CC(c3cccnc3)=NO2)n1 (configuration not stated)	none
CC(=O)Nc1cccc(-c2ccnc3c2CC(C(=O)NCc2cccc(Cl)c2)O3)c1 (configuration not stated)	none (no result: procasp3 activ, procasp7 counter, NR3A LBD binder)
CCC(NC(=O)c1ccc2nc(Cc3ccc(OC)cc3)oc2c1)c1ccncc1 (configuration not stated)	MPTP inh 66 | MPTP counter 76
O=C(CCN1C(=O)COc2ccccc21)NCCCN1CCCC1	aDG glyco act 6.4 | aDG glyco conf inactive
CSc1nc(N)nc(SCC(=O)OC(C)C)c1C#N	none
CCc1ccc(S(=O)(=O)NCc2ccc(C(=O)NCCN(Cc3ccccc3)C(C)C)cc2)cc1	MPTP inh 97, aDG glyco act 4.5 (no result: procasp3 activ, procasp7 counter, NR3A LBD binder) | MPTP counter 93 | aDG glyco conf inactive
Cc1nc(NC(C)c2ccccc2)c2oc3ccccc3c2n1 (configuration not stated)	MPTP inh 64, aDG glyco act 6.7 | MPTP counter 96 | aDG glyco conf inactive
Cc1ccccc1Cn1c(C)nc2ccccc21	MPTP inh 101, aDG glyco act 3.3 | MPTP counter 89 | aDG glyco conf inactive
CCNC(=O)Nc1cc(S(=O)(=O)Nc2ccc(OC)cc2)ccc1N1CCOCC1	MPTP inh 94, aDG glyco act 4.9 | MPTP counter 93 | aDG glyco conf inactive
C[C@@H]1CN([C@H](C)CO)C(=O)c2cc(Br)cnc2O[C@@H]1CN(C)C(=O)c1cccc(F)c1	none (no result: procasp3 activ, procasp7 counter, NR3A LBD binder)
COc1ccc(CNC(=O)c2cccc3c(-c4cccnc4)coc23)cc1OC	MPTP inh 99, aDG glyco act 8.1 (no result: procasp3 activ, procasp7 counter, NR3A LBD binder) | MPTP counter 100 | aDG glyco conf inactive
COc1cc(/C=C2/C(=N)N3C=CSC3=NC2=O)ccc1OCCCOc1c(C)cccc1C	none
COC(=O)C1=C(C)N(Cc2ccccc2)C(=NCc2cccc(Cl)c2)N[C@H]1c1cccc(F)c1	MPTP inh 86 | MPTP counter inactive
COc1ccc(OC)c(NC(=O)Nc2ccc(Cl)cc2)c1	MPTP inh 91, NR3A LBD binder 28 | MPTP counter 69
C=CCOC(=O)c1ccccc1C(=O)OCC1CO1 (configuration not stated)	none (no result: procasp3 activ, procasp7 counter)
COc1cc(NS(=O)(=O)c2c(C)[nH]c(C)c2C(=O)N2CCCC2)cc(OC)c1OC	none
Cc1cc(C)c(C)c(OCCCCN2CCCCC2)c1	none
CCc1ccc(OCC(=O)Nc2ccc(-c3cc4ccccc4oc3=O)c(OC)c2)cc1	MPTP inh 101 | MPTP counter 97
Cc1cc(OC(=O)c2c(C)cc(OC(=O)c3c(C)cc(O)cc3O)cc2O)cc(O)c1C(=O)O	MPTP inh 72, aDG glyco act 6.1 | MPTP counter 67 | aDG glyco conf inactive
Clc1ccc(NCc2cccnc2)c(Cl)c1	none
CCN1CCN(C(=S)Nc2cccc(C(F)(F)F)c2)CC1	none

Source: PubChem BioAssay
